Experimental data reported in ChEMBL document CHEMBL6127097, “Structure-Guided Discovery of cis-Hexahydro-pyrido-oxazinones as Reversible, Drug-like Monoacylglycerol Lipase Inhibitors” (J Med Chem, 2024).
Values after ≈ are worked out from the molar mass of the structure shown. Active and inactive are the calls of the source.

Key:
[1] = test system: LLC-PK1; assay: Substrate activity at mouse P-gp expressed in LLC-PK1 cells assessed as efflux ratio incubated for 3 hrs; format: cell-based
Outline: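 LLC-PK1 porcine kidney cells transfected with human or mouse P-gp, grown as polarized monolayers on filter plates. Compound is dosed apically or basolaterally and transport followed 3 h at 37 °C. Efflux ratio comes from unidirectional Papp; 1 µM zosuquidar defines permeability without P-gp.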

[2] = molecular target: T1, Monoacylglycerol lipase ABHD6 (Mus musculus) (UniProt Q8R2Y0); assay: Inhibition of ABHD6 in mouse brain lysates at 10 uM by ABPP assay; format: subcellular
T1 sequence (whole entry): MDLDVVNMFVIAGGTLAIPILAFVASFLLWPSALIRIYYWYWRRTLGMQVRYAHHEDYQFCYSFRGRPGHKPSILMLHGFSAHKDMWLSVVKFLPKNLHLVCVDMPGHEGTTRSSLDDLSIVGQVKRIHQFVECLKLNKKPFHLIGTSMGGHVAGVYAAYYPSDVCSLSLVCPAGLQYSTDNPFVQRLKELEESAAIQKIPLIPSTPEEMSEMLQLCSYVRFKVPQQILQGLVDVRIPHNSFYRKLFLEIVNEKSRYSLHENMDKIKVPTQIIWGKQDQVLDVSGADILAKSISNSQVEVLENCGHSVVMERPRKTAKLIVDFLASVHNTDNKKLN
Outline: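 Gel-based activity-based protein profiling of hydrolases, with the inhibitor at 10 µM.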

[3] = Clearance in mouse hepatocytes assessed per 10 million cells; format: ADME, cell-based, Hepatocyte; details: read-out: CLH
[4] = Volume of distribution at steady state in Wistar rat at 1 mg/kg, iv measured upto 24 hrs by LC-MS/MS analysis; format: ADME, organism-based; details: in vivo, read-out: Vdss
Outline: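 Male Wistar rats (N = 3) received a single 1 mg/kg i.v. dose as a solution in NMP/0.9% NaCl (30:70, 2 mL/kg). Blood was drawn at 0.083, 0.25, 0.5, 1, 2, 4, 7 and 24 h onto K2EDTA, and plasma was separated by centrifugation at 3000g for 15 min at 4 °C. Concentrations were measured by LC-MS/MS, and Vss was derived by noncompartmental analysis.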

[5] = Clearance in rat hepatocytes assessed per 10 million cells; format: ADME, cell-based, Hepatocyte
[6] = Inhibition of Cynomolgus monkey MAGL using native substrate by Rapidfire MS assay
[7] = Half-life in Wistar rat at 10 mg/kg, ip […] by LC-MS/MS analysis; format: ADME, organism-based; details: in vivo
Outline: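 Male Wistar rats, single dose. i.v. in NMP/0.9% NaCl 30:70; p.o. and i.p. in NMP/HPMC/diisooctyl sulfosuccinate 10:90; 3 per i.v./p.o. group, 6 i.p. K2EDTA plasma sampled 0.083–7 h, plus 24 h for i.v./p.o.; brain and CSF at 1, 2, 7 h (i.p. only). LC-MS/MS, noncompartmental analysis.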

[8] = molecular target: CYP2C9 (Homo sapiens, UniProt P11712); assay: Inhibition of CYP2C9 (unknown origin) at 10 uM relative to control; format: ADME
[9] = Aqueous solubility of compound in phosphate buffer at pH 6.5 by HPLC or MS/MS analysis; format: physicochemical; details: buffer
Outline: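 Lyophilization solubility assay (LYSA) starting from a 10 mM DMSO stock. DMSO was removed by centrifugal vacuum evaporation, then 0.05 M phosphate buffer pH 6.5 was added and samples sonicated. Filtrates were analysed by MS/MS and/or HPLC against a 4- to 7-point calibration curve.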

[10] = Free fraction in human plasma incubated for 5 hrs by equilibrium dialysis based LC-MS/MS analysis; format: ADME, cell-free
Outline: (§1)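 Equilibrium dialysis across a 12–14 kDa cutoff membrane in a Teflon 96-well device. Pooled frozen plasma is adjusted to pH 7.4 and spiked at 1000 nM initial total, against Soerensen buffer pH 7.4. Incubation is 5 h at 37 °C, 5% CO2, with diazepam control in each well. %fu = 100 × buffer/matrix concentration after dialysis; recovery accepted at 80–120%.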

[11] = Genotoxicity in Salmonella typhimurium by Ames test; format: toxicity; details: salmonella enterica subsp. enterica serovar typhimurium
[12] = Plasma protein binding in mouse assessed as fraction unbound by equilibrium dialysis based LC-MS/MS method; format: ADME, cell-free; outline: as §1
[13] = Clearance in rat microsomes; format: ADME, Microsome
[14] = molecular target: T2, Monoglyceride lipase (Mus musculus, UniProt O35678); assay: Inhibition of mouse MAGL using native substrate by Rapidfire MS assay
T2 sequence (O35678 whole entry): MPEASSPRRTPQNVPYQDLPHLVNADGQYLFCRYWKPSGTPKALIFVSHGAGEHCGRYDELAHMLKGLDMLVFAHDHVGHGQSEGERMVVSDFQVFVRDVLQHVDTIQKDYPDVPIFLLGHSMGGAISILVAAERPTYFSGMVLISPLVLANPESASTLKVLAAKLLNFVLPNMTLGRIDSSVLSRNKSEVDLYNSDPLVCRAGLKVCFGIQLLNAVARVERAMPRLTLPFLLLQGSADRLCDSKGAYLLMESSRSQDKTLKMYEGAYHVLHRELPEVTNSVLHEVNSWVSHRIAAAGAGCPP

[15] = Clearance in human hepatocytes assessed per 10 million cells; format: ADME, cell-based, Hepatocyte; details: read-out: CLH

CYP2C9, sequence (P11712 whole entry): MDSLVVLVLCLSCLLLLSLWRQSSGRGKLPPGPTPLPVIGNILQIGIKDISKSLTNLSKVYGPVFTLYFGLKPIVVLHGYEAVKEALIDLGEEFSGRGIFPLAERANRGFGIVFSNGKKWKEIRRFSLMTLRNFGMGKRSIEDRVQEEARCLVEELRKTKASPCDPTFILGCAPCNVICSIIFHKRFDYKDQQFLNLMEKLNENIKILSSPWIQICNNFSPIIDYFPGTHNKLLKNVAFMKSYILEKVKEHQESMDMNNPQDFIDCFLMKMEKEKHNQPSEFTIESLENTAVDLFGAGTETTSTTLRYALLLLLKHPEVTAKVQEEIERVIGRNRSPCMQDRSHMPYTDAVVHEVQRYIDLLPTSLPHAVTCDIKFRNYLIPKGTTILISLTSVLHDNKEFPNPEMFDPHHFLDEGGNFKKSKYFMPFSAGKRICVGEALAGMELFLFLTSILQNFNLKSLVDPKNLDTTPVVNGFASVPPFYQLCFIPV

inhibition [2] | hepatocyte CLint [3] [µL/min/1e6 cells] | Vd [4] [L/kg] | hepatocyte CLint [5] [µL/min/10^7 cells] | IC50 [6] [nM] | half-life [7] [h] | inhibition at 10 µM [8] [%] | solubility [9] [µg/mL] | fraction unbound at 5 h [10] | fraction unbound [12] | microsomal CLint [13] [µL/min/mg] | IC50 [14] [nM] | hepatocyte CLint [15] [µL/min/1e6 cells] | Structure (SMILES) | Ratio [1] | Activity [11]
inactive |  |  |  |  |  |  |  |  |  |  |  |  | O=C1CO[C@H]2CCN(C(=O)N3CCC(Cc4ccc(C(F)(F)F)cc4)CC3)C[C@H]2N1 [listing 1 of 2 here] | 4 | 
 | 8.9 | 1.3 | 4 | 16 | 2.7 | 3 | 231 (≈ 543 µM) | 0.043 | 0.047 | 11 | 91 | 1.9 | O=C1CO[C@H]2CCN(C(=O)N3CCC(Cc4ccc(C(F)(F)F)cc4)CC3)C[C@H]2N1 [listing 2 of 2 here] |  | Non-Toxic
